Reference: the M2OR odorant receptor database

Columns and labels:
Settings in all cases: stereoisomer not certain
OR52E1 (Homo sapiens) = OR52E1 (Homo sapiens) (UniProt Q8NGJ3)
In short: (§1)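 Assay methods differ from source to source, frequently being transient luciferase assays in mammalian cell lines. For each receptor–molecule pair, the label responsive (active) applies when the original authors judged the measured signal statistically different from baseline, and non-responsive (inactive) applies otherwise.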

OR52E2 (Homo sapiens) = OR52E2 (Homo sapiens) (UniProt Q8NGJ4)
In short: as §1

OR52E4 (Homo sapiens) = OR52E4 (Homo sapiens) (UniProt Q8NGH9)
In short: as §1

OR52E6 (Homo sapiens) = OR52E6 (Homo sapiens) (UniProt Q96RD3)
In short: as §1

OR52I1 (Homo sapiens) = OR52I1 (Homo sapiens) (UniProt Q8NGK6)
In short: as §1

OR52I2 (Homo sapiens) = OR52I2 (Homo sapiens) (UniProt Q8NH67)
In short: as §1

OR52J3 (Homo sapiens) = OR52J3 (Homo sapiens) (UniProt Q8NH60)
In short: as §1

OR52K1 (Homo sapiens) = OR52K1 (Homo sapiens) (UniProt Q8NGK4)
In short: as §1

OR52K2 (Homo sapiens) = OR52K2 (Homo sapiens) (UniProt Q8NGK3)
In short: as §1

OR52L1 (Homo sapiens) [1] = biological target: OR52L1 (Homo sapiens) (UniProt Q8NGH7)
In short: as §1

OR52M1 (Homo sapiens) = OR52M1 (Homo sapiens) (UniProt Q8NGK5)
In short: as §1

OR52N1 (Homo sapiens) = OR52N1 (Homo sapiens) (UniProt Q8NH53)
In short: as §1

OR52N2 (Homo sapiens) = OR52N2 (Homo sapiens) (UniProt Q8NGI0)
In short: as §1

OR52N4 (Homo sapiens) = OR52N4 (Homo sapiens) (UniProt Q8NGI2)
In short: as §1

OR52N5 (Homo sapiens) = OR52N5 (Homo sapiens) (UniProt Q8NH56)
In short: as §1

OR52R1 (Homo sapiens) = OR52R1 (Homo sapiens) (UniProt Q8NGF1)
In short: as §1

OR52W1 (Homo sapiens) = OR52W1 (Homo sapiens) (UniProt Q6IF63)
In short: as §1

OR52E5 (Homo sapiens) = OR52E5 (Homo sapiens) (UniProt Q8NH55)
In short: as §1

OR52L1 (Homo sapiens) [2] = biological target: OR52L1 (Homo sapiens) (UniProt Q8NGH7); remark: listed apart in the source
In short: as §1

Measured: odorant receptor agonist call

OR52W1 (Homo sapiens), sequence (Q6IF63 whole entry): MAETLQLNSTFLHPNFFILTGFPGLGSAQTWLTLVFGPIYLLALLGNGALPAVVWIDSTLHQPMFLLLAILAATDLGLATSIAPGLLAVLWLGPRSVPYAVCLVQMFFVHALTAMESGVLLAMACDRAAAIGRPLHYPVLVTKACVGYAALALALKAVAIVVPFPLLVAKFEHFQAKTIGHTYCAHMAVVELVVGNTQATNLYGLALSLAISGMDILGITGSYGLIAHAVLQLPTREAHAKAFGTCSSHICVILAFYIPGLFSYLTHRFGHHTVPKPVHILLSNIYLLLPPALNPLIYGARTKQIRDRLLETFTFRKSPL
OR52I1 (Homo sapiens), sequence (Q8NGK6 whole entry): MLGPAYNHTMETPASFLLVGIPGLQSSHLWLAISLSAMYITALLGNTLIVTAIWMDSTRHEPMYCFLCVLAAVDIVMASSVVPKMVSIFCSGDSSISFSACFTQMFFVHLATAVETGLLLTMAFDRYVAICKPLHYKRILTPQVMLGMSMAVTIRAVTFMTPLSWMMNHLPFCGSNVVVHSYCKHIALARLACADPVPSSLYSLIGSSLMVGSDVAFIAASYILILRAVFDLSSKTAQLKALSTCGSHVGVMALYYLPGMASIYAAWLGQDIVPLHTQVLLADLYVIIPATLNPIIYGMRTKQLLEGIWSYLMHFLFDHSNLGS
OR52E1 (Homo sapiens), sequence (Q8NGJ3 whole entry): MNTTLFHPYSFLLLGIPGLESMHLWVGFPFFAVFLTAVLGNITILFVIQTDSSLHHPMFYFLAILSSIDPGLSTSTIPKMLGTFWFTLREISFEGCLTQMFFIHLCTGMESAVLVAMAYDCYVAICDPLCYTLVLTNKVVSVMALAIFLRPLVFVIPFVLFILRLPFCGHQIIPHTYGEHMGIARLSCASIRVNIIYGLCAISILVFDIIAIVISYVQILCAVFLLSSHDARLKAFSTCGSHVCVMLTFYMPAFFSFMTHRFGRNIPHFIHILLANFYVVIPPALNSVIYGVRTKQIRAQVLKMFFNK
OR52R1 (Homo sapiens), sequence (Q8NGF1 whole entry): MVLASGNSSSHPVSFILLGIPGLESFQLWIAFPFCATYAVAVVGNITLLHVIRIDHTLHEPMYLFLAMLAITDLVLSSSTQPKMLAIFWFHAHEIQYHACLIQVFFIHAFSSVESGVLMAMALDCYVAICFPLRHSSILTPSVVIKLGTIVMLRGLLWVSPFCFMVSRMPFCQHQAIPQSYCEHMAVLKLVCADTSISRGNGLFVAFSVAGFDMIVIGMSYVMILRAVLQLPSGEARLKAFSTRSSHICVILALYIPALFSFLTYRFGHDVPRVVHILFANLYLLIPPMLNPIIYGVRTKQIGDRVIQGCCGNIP
OR52K1 (Homo sapiens), sequence (Q8NGK4 whole entry): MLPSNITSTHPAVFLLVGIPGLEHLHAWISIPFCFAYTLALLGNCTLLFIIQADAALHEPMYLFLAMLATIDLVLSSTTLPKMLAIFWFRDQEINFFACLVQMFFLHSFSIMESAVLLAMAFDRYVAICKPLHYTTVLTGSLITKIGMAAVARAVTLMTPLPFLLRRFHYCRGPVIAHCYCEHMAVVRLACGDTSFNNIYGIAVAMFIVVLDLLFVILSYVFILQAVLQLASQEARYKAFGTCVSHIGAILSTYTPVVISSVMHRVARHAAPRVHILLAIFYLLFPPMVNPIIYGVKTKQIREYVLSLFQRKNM
OR52E4 (Homo sapiens), sequence (Q8NGH9 whole entry): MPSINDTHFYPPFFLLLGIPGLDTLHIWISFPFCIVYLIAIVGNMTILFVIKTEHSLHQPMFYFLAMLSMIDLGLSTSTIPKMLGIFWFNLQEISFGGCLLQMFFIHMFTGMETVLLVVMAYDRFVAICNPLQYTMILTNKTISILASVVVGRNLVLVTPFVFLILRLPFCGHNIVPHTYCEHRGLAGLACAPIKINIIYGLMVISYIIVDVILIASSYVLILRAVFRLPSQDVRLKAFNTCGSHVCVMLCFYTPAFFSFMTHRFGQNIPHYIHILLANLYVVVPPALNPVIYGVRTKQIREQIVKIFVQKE
OR52N2 (Homo sapiens), sequence (Q8NGI0 whole entry): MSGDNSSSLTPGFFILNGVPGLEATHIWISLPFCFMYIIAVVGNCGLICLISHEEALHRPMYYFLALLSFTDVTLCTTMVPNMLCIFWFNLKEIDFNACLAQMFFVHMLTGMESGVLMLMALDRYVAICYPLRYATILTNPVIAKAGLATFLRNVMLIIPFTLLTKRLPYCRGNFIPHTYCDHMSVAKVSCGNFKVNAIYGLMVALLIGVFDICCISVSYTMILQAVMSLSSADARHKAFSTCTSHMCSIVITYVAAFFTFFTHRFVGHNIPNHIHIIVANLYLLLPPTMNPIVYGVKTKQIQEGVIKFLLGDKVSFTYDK
OR52N5 (Homo sapiens), sequence (Q8NH56 whole entry): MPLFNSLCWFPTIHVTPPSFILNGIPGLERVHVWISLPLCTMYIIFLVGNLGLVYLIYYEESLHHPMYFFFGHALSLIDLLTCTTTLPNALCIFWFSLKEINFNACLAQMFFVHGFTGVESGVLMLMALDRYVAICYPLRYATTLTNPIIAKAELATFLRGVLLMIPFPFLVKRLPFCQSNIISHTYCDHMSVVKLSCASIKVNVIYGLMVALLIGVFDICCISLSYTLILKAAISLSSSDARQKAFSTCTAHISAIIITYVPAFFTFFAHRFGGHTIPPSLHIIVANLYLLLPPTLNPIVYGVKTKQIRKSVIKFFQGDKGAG
OR52N4 (Homo sapiens), sequence (Q8NGI2 whole entry): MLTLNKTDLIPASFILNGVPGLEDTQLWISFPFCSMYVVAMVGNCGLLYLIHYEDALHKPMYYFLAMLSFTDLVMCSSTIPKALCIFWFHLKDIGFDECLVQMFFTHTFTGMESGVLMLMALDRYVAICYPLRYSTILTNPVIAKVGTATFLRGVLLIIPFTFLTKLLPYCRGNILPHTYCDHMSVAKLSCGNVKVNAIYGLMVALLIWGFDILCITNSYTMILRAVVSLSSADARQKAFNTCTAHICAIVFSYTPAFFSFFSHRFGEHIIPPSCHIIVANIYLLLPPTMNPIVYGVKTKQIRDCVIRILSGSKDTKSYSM
OR52J3 (Homo sapiens), sequence (Q8NH60 whole entry): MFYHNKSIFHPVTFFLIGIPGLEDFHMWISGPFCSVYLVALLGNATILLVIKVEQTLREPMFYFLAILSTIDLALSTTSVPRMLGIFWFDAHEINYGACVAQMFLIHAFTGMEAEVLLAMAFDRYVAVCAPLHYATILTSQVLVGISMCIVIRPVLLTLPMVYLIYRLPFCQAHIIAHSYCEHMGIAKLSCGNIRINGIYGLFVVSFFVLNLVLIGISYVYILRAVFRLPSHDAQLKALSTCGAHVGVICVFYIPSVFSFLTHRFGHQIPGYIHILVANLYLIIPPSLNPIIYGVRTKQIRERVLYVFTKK
OR52M1 (Homo sapiens), sequence (Q8NGK5 whole entry): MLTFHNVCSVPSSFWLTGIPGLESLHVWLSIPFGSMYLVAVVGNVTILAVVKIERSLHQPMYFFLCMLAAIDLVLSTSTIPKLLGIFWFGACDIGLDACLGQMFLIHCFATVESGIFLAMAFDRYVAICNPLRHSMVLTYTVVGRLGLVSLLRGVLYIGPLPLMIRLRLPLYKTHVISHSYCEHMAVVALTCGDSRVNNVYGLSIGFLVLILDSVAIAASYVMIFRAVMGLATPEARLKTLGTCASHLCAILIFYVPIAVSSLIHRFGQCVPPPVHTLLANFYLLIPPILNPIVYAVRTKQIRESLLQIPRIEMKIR
OR52I2 (Homo sapiens), sequence (Q8NH67 whole entry): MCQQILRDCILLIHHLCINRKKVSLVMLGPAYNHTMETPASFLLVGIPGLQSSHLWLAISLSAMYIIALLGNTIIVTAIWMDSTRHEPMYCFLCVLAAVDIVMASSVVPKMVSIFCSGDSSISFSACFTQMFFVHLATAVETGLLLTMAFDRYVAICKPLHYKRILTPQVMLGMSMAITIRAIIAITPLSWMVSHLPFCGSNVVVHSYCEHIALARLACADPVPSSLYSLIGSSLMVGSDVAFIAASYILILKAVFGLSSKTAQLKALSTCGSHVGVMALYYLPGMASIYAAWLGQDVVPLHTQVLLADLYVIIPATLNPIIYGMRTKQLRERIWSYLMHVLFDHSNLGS
OR52E2 (Homo sapiens), sequence (Q8NGJ4 whole entry): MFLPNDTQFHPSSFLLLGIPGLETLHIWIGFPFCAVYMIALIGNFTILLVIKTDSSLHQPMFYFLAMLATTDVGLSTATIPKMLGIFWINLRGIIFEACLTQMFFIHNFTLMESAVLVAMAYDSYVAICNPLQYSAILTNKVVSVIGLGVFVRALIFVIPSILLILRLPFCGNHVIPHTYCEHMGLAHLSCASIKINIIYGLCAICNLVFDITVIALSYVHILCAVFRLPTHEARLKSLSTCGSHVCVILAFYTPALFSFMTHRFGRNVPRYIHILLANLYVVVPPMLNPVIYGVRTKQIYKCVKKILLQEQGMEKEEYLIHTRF
OR52K2 (Homo sapiens), sequence (Q8NGK3 whole entry): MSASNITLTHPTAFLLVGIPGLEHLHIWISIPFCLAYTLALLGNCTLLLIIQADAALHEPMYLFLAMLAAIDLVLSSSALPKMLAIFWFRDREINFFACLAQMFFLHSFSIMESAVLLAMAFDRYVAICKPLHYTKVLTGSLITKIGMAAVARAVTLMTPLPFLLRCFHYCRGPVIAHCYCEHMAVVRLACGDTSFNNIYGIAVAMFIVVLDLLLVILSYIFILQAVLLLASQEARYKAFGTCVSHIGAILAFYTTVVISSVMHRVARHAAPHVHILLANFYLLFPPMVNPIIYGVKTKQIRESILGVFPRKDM
OR52E6 (Homo sapiens), sequence (Q96RD3 whole entry): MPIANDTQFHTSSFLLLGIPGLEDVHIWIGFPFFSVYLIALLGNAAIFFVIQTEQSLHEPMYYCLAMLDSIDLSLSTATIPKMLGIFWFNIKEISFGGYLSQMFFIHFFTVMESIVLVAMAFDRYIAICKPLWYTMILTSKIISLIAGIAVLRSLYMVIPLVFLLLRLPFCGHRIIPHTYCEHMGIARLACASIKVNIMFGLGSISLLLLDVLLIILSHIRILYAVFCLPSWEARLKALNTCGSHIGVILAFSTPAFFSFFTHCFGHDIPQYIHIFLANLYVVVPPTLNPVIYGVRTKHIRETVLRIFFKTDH

C=CCOC(=O)Cc1ccccc1
not listed: OR52E5 (Homo sapiens) | OR52L1 (Homo sapiens) [2]
inactive: all other assays above

Cc1c([N+](=O)[O-])c(C)c([N+](=O)[O-])c(C(C)(C)C)c1[N+](=O)[O-]
not listed: OR52L1 (Homo sapiens) [1]
inactive: all other assays above
